# Activity calls are given as the source filed them. No cut-off for these calls is given here.
# How the values were obtained:
# CCRF-CEM [1] = experiment: Cytotoxicity against human CCRF-CEM cells assessed as reduction in cell viability measured after 72 hrs by MTS assay; type: functional, cell-based
# HCT-116 = experiment: Cytotoxicity against human HCT-116 cells assessed as reduction in cell viability measured after 72 hrs by MTS assay; type: functional, cell-based; conditions: HCT-116, 72 h
# K562 = experiment: Cytotoxicity against human K562 cells assessed as reduction in cell viability measured after 72 hrs by MTS assay; type: functional, cell-based; conditions: K562, 72 h
# U2OS = experiment: Cytotoxicity against human U2OS cells assessed as reduction in cell viability measured after 72 hrs by MTS assay; type: functional, cell-based
# BJ = experiment: Cytotoxicity against human BJ cells assessed as reduction in cell viability measured after 72 hrs by MTS assay; type: cell-based
# CCRF-CEM [2] = experiment: Cell cycle arrest in human CCRF-CEM cells assessed as accumulation of cells at sub G1 phase at IC50 measured after 24 hrs by propidium iodide staining based flow cytometry analysis (Rvb= 2.77%); type: functional
# CCRF-CEM [3] = experiment: Cell cycle arrest in human CCRF-CEM cells assessed as accumulation of cells at G0/G1 phase at IC50 measured after 24 hrs by propidium iodide staining based flow cytometry analysis (Rvb= 40.20%); type: functional
# CCRF-CEM [4] = experiment: Cell cycle arrest in human CCRF-CEM cells assessed as accumulation of cells at G0/G1 phase at 5 times IC50 measured after 24 hrs by propidium iodide staining based flow cytometry analysis (Rvb= 40.20%); type: functional
# CCRF-CEM [5] = experiment: Cell cycle arrest in human CCRF-CEM cells assessed as accumulation of cells at S phase at IC50 measured after 24 hrs by propidium iodide staining based flow cytometry analysis (Rvb= 38.17%); type: functional
# CCRF-CEM [6] = experiment: Cell cycle arrest in human CCRF-CEM cells assessed as accumulation of cells at S phase at 5 times IC50 measured after 24 hrs by propidium iodide staining based flow cytometry analysis (Rvb= 38.17%); type: functional
# CCRF-CEM [7] = experiment: Cell cycle arrest in human CCRF-CEM cells assessed as accumulation of cells at G2/M phase at 5 times IC50 measured after 24 hrs by propidium iodide staining based flow cytometry analysis (Rvb= 21.62%); type: functional
# CCRF-CEM [8] = experiment: Inhibition of DNA synthesis in human CCRF-CEM cells at IC50 by BrdU incorporation assay (Rvb= 41.56%); type: functional; parameters: scale not given: the % may be the effect or the level left
# CCRF-CEM [9] = experiment: Inhibition of DNA synthesis in human CCRF-CEM cells at 5 times IC50 by BrdU incorporation assay (Rvb= 41.56%); type: functional; parameters: scale not given: the % may be the effect or the level left
# CCRF-CEM [10] = experiment: Inhibition of RNA synthesis in human CCRF-CEM cells at IC50 by […] incorporation assay (Rvb= 36.54%); type: functional; parameters: scale not given: the % may be the effect or the level left
# CCRF-CEM [11] = experiment: Induction of apoptosis in human CCRF-CEM cells assessed as live cells at IC50 measured after 24 hrs by Annexin V-FITC/PI staining based flow cytometry analysis (Rvb= 96.7%); type: functional
# CCRF-CEM [12] = experiment: Induction of apoptosis in human CCRF-CEM cells assessed as live cells at 5 times IC50 measured after 24 hrs by Annexin V-FITC/PI staining based flow cytometry analysis (Rvb= 96.7%); type: functional
# CCRF-CEM [13] = experiment: Induction of apoptosis in human CCRF-CEM cells assessed as early apoptotic cells at IC50 measured after 24 hrs by Annexin V-FITC/PI staining based flow cytometry analysis (Rvb= 1.6%); type: functional
# CCRF-CEM [14] = experiment: Induction of apoptosis in human CCRF-CEM cells assessed as early apoptotic cells at 5 times IC50 measured after 24 hrs by Annexin V-FITC/PI staining based flow cytometry analysis (Rvb= 1.6%); type: functional
# CCRF-CEM [15] = experiment: Induction of apoptosis in human CCRF-CEM cells assessed as dead cells at IC50 measured after 24 hrs by Annexin V-FITC/PI staining based flow cytometry analysis (Rvb= 0.3%); type: functional
# Procedure, shortened: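 They were washed in ice-cold PBS and incubated with Annexin V-FITC plus PI for 20 min at room temperature in the dark. Cells were then pelleted and resuspended in binding buffer (10 mmol/L HEPES/NaOH pH 7.4, 140 mmol/L NaCl, 2.5 mmol/L CaCl2). Read on a FACSAria II, ≥10,000 cells per sample.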
# CCRF-CEM [16] = experiment: Induction of apoptosis in human CCRF-CEM cells assessed as activation of caspase 3 at 5 times IC50 measured after 24 hrs by western blot analysis; type: functional, cell-based
# Procedure, shortened: (§1)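 Protein (15 µg/lane) was resolved by 10% SDS-PAGE and transferred to nitrocellulose. Blocked in 5% milk/TBST, then probed overnight at 4 °C with primary antibodies (1:1000) and HRP secondaries. Detected by ECL, with β-actin as loading control.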
# CCRF-CEM [17] = experiment: Induction of apoptosis in human CCRF-CEM cells assessed as induction of PARP cleavage at 5 times IC50 measured after 24 hrs by western blot analysis; type: functional, cell-based; procedure, shortened: as §1
# CCRF-CEM [18] = experiment: Induction of cell cycle arrest in human CCRF-CEM cells assessed as upregulation of p21 protein expression at 5 times IC50 measured after 24 hrs by western blot analysis; type: functional, cell-based; procedure, shortened: as §1
# [19] = Stability in human plasma assessed as parent compound remaining at 2 uM incubated for 15 mins by RF-MS analysis; type: ADME, cell-free; conditions: read-out: Stability
# [20] = Stability in human plasma assessed as parent compound remaining at 2 uM incubated for 30 mins by RF-MS analysis; type: ADME, cell-free; conditions: read-out: Stability
# [21] = Stability in human plasma assessed as parent compound remaining at 2 uM incubated for 60 mins by RF-MS analysis; type: ADME, cell-free; conditions: read-out: Stability
# [22] = Stability in human plasma assessed as parent compound remaining at 2 uM incubated for 120 mins by RF-MS analysis; type: ADME, cell-free; conditions: read-out: Stability
# [23] = Microsomal stability in human liver microsomes assessed as parent compound remaining at 2 uM in the presence of NADPH measured after 15 mins by RF-MS analysis; type: ADME, Microsome; conditions: read-out: Stability
# Procedure, shortened: (§2)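 Human liver microsomes incubated with compound in the presence of NADPH cofactor to assess phase I oxidation. Intrinsic clearance was derived from the decline of the parent compound.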
# [24] = Microsomal stability in human liver microsomes assessed as parent compound remaining at 2 uM in the presence of NADPH measured after 60 mins by RF-MS analysis; type: ADME, Microsome; conditions: read-out: Stability; procedure, shortened: as §2
# [25] = Apparent permeability of the compound in dog MDCK-MDR1 cells at pH 7.4 at 10 micromol/L measured after 1 hr by RF-MS analysis; type: ADME, cell-based, Canis lupus familiaris; conditions: MDCK-MDR1, pH 7.4, dose 10 µmol/L
# Procedure, shortened: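 Caco-2 and MDCK-MDR1 cells grown on polyester Transwell filters (0.4 and 1 µm pores) in DMEM pH 7.4 with 10% FBS; monolayer integrity checked by Lucifer Yellow rejection. Cells washed and pre-equilibrated 1 h in HBSS pH 7.4, then dosed with compound in HBSS pH 7.4. Incubation was 1 h for MDCK and 2 h for Caco-2. Samples lyophilized and quantified by RapidFire MS/MS with internal standard. Duplicates. Papp = (dQ/dt)/(C0·A).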
# [26] = Apparent permeability of the compound in dog MDCK-MDR1 cells assessed as recovery rate at pH 7.4 at 10 micromol/L measured after 1 hr by RF-MS analysis; type: ADME, cell-based, Canis lupus familiaris; conditions: MDCK-MDR1, pH 7.4, dose 10 µmol/L, read-out: Activity
# [27] = Fraction bound in human plasma at 10 uM measured after 4 hrs by RF-MS based rapid equilibrium dialysis method
SMILES,IC50 (CCRF-CEM [1]),IC50 (HCT-116),IC50 (K562),IC50 (U2OS),IC50 (BJ),Activity (CCRF-CEM [2]),Activity (CCRF-CEM [3]),Activity (CCRF-CEM [4]),Activity (CCRF-CEM [5]),Activity (CCRF-CEM [6]),Activity (CCRF-CEM [7]),Activity (CCRF-CEM [8]),Activity (CCRF-CEM [9]),Activity (CCRF-CEM [10]),Activity (CCRF-CEM [11]),Activity (CCRF-CEM [12]),Activity (CCRF-CEM [13]),Activity (CCRF-CEM [14]),Activity (CCRF-CEM [15]),Activity (CCRF-CEM [16]),also measured
C=C(/C=C/c1cccc(Cl)c1)[C@@H]1CC[C@]2(C(=O)O)CC[C@]3(C)[C@H](CC[C@@H]4[C@@]5(C)CC[C@H](O)C(C)(C)[C@@H]5CC[C@]43C)[C@@H]12,3.2 µM,16.4 µM,27.7 µM,17.3 µM,> 50 µM,5.66%,42.87%,49.79%,42.75%,37.93%,12.28%,35.56%,0.4%,18.97%,91.9%,88.5%,2.1%,5.3%,1.4%,Active,"Activity (CCRF-CEM [17]): Active; Activity (CCRF-CEM [18]): Active; remaining at 0.25 h, 2 µM [19]: 92.3%; remaining at 0.5 h, 2 µM [20]: 87.9%; remaining at 1 h, 2 µM [21]: 89.5%; remaining at 2 h, 2 µM [22]: 77.7%; remaining at 0.25 h, 2 µM [23]: 90.1%; remaining at 1 h, 2 µM [24]: 81.5%; Papp at 1 h, 10 µM [25]: 22.4 ×10⁻⁶ cm/s; recovery at 1 h, 10 µM [26]: 104%; PPB (% bound) at 4 h, 10 µM [27]: 79%"
C=C(/C=C/c1ccc([N+](=O)[O-])cc1)[C@@H]1CC[C@]2(C(=O)O)CC[C@]3(C)[C@H](CC[C@@H]4[C@@]5(C)CC[C@H](O)C(C)(C)[C@@H]5CC[C@]43C)[C@@H]12,3.6 µM,18.6 µM,11.5 µM,19.5 µM,24.3 µM,6.54%,48.4%,29.57%,28.44%,57.61%,12.81%,43.17%,3.06%,34.98%,90.9%,70.9%,2.4%,17.6%,1.8%,Active,"Activity (CCRF-CEM [17]): Active; Activity (CCRF-CEM [18]): Active; remaining at 0.25 h, 2 µM [19]: 102%; remaining at 0.5 h, 2 µM [20]: 79.1%; remaining at 1 h, 2 µM [21]: 69.3%; remaining at 2 h, 2 µM [22]: 71.5%; remaining at 0.25 h, 2 µM [23]: 93.2%; remaining at 1 h, 2 µM [24]: 53.5%; Papp at 1 h, 10 µM [25]: 0.43 ×10⁻⁶ cm/s; recovery at 1 h, 10 µM [26]: 56.7%; PPB (% bound) at 4 h, 10 µM [27]: 68.1%"

# Reference: ChEMBL document CHEMBL4828721, “Substituted dienes prepared from betulinic acid - Synthesis, cytotoxicity, mechanism of action, and pharmacological parameters” (Eur J Med Chem, 2021)
